ChEMBL document CHEMBL1146375, “Synthetic studies on novel benzimidazolopeptides with antimicrobial, cytotoxic and anthelmintic potential” (2007)
Converted amounts (≈) assume the structure as drawn.

Test system: Bacillus subtilis
Assay: Antibacterial activity against Bacillus subtilis NCIM 2063 after 18 hrs by disc diffusion method
Type: functional
Details: not given
Summary of the method: (§1)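 Modified Kirby-Bauer disc diffusion. Plates inoculated with spore suspension (about 6 × 10⁴ spores mL^-1). Sterile 6 mm paper discs carried test samples at 10 mg mL^-1; ciprofloxacin disc as reference, DMF disc as negative control. Plates held 18 h at 37 °C. Inhibition zone diameters (mm) averaged over triplicate sets.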

| Compound | inhibition zone (IZ) [mm] |
| --- | --- |
| COC(=O)[C@@H](NC(=O)c1cc(I)c(-c2nc3cc(C)c(C)cc3[nH]2)c(I)c1)[C@@H](C)O | 20 |

Test system: Trichophyton benhamiae
Assay: Antifungal activity against Trichophyton mentagrophytes MUCC 665 after 48 hrs by tube dilution method
Type: functional, Arthroderma benhamiae
Details: not given
Summary of the method: (§2)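 Tube dilution MIC as for bacteria (seven concentrations, 200–3.1 […]), with DMSO in place of DMF. Tubes inoculated with fungal culture and incubated 48 h at 37 °C. MIC read from presence or absence of growth.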

| Compound | MIC [µg/mL] |
| --- | --- |
| COC(=O)[C@@H](NC(=O)c1cc(I)c(-c2nc3cc(C)c(C)cc3[nH]2)c(I)c1)[C@@H](C)O | 10 (≈ 15.8 µM) |

Test system: Candida albicans
Assay: Antifungal activity against Candida albicans MUCC 29 after 48 hrs by tube dilution method
Type: functional
Details: not given
Summary of the method: as §2

| Compound | MIC [µg/mL] |
| --- | --- |
| COC(=O)[C@@H](NC(=O)c1cc(I)c(-c2nc3cc(C)c(C)cc3[nH]2)c(I)c1)[C@@H](C)O | 6 (≈ 9.48 µM) |

Test system: Microsporum audouinii
Assay: Antifungal activity against Microsporum audouinii MUCC 545 after 48 hrs by tube dilution method
Type: functional
Details: not given
Summary of the method: as §2

| Compound | MIC [µg/mL] |
| --- | --- |
| COC(=O)[C@@H](NC(=O)c1cc(I)c(-c2nc3cc(C)c(C)cc3[nH]2)c(I)c1)[C@@H](C)O | 25 (≈ 39.5 µM) |

Test system: Pontoscolex corethrurus
Assay: Anthelmintic activity against Pontoscolex corethrurus ICARBC 408 assessed as mean paralyzing time
Type: functional
Details: not given
Summary of the method: (§3)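 Earthworms exposed to test suspensions at 2 mg mL^-1 (0.2% w/v), made by triturating compound with Tween 80 (0.5%) and distilled water, then mechanically stirred 30 min. Mebendazole suspension prepared alike as reference. Paralysis and death times recorded; death confirmed by no movement in 50 °C water. Means from triplicate sets.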

| Compound | Time [min] |
| --- | --- |
| COC(=O)[C@@H](NC(=O)c1cc(I)c(-c2nc3cc(C)c(C)cc3[nH]2)c(I)c1)[C@@H](C)O | 40.6 |

Test system: not listed separately
Assay: Anthelmintic activity against Megascoplex konkanensis ICARBC 211 assessed as mean paralyzing time
Type: functional
Details: not given
Summary of the method: as §3

| Compound | TIME [h] |
| --- | --- |
| COC(=O)[C@@H](NC(=O)c1cc(I)c(-c2nc3cc(C)c(C)cc3[nH]2)c(I)c1)[C@@H](C)O | 0.587 |

Test system: Pseudomonas aeruginosa
Assay: Antibacterial activity against Pseudomonas aeruginosa NCIM 2034 after 18 hrs by disc diffusion method
Type: functional
Details: not given
Summary of the method: as §1

| Compound | inhibition zone (IZ) [mm] |
| --- | --- |
| COC(=O)[C@@H](NC(=O)c1cc(I)c(-c2nc3cc(C)c(C)cc3[nH]2)c(I)c1)[C@@H](C)O | 23 |

Test system: Eudrilus
Assay: Anthelmintic activity against Eudrilus sp. assessed as mean paralyzing time
Type: functional
Details: not given
Summary of the method: as §3

| Compound | Time [min] |
| --- | --- |
| COC(=O)[C@@H](NC(=O)c1cc(I)c(-c2nc3cc(C)c(C)cc3[nH]2)c(I)c1)[C@@H](C)O | 31.22 |

Test system: Candida albicans
Assay: Antifungal activity against Candida albicans MUCC 29 after 48 hrs by disc diffusion method
Type: functional
Details: not given
Summary of the method: (§4)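 Agar well diffusion on plates inoculated with spore suspension in normal saline from cultures on Sabouraud's broth. Wells punched and loaded with test samples or griseofulvin at 10 mg mL^-1, with DMSO as negative control. Incubated 48 h at 37 °C.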

| Compound | inhibition zone (IZ) [mm] |
| --- | --- |
| COC(=O)[C@@H](NC(=O)c1cc(I)c(-c2nc3cc(C)c(C)cc3[nH]2)c(I)c1)[C@@H](C)O | 19 |

Test system: Trichophyton benhamiae
Assay: Antifungal activity against Trichophyton mentagrophytes MUCC 665 after 48 hrs by disc diffusion method
Type: functional, Arthroderma benhamiae
Details: not given
Summary of the method: as §4

| Compound | inhibition zone (IZ) [mm] |
| --- | --- |
| COC(=O)[C@@H](NC(=O)c1cc(I)c(-c2nc3cc(C)c(C)cc3[nH]2)c(I)c1)[C@@H](C)O | 10 |

Test system: Staphylococcus aureus
Assay: Antibacterial activity against Staphylococcus aureus NCIM 2079 after 18 hrs by tube dilution method
Type: functional
Details: NCIM 2079, 18 h
Summary of the method: (§5)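 Tube dilution MIC. Stock diluted in sterile broth to seven concentrations from 200 to 3.1 […]. Each tube inoculated with one loopful of test bacterium and incubated 18 h at 37 °C. MIC read from presence or absence of growth.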

| Compound | MIC [µg/mL] |
| --- | --- |
| COC(=O)[C@@H](NC(=O)c1cc(I)c(-c2nc3cc(C)c(C)cc3[nH]2)c(I)c1)[C@@H](C)O | 12.5 (≈ 19.7 µM) |

Test system: Escherichia coli
Assay: Antibacterial activity against Escherichia coli NCIM 2065 after 18 hrs by disc diffusion method
Type: functional
Details: not given
Summary of the method: as §1

| Compound | inhibition zone (IZ) [mm] |
| --- | --- |
| COC(=O)[C@@H](NC(=O)c1cc(I)c(-c2nc3cc(C)c(C)cc3[nH]2)c(I)c1)[C@@H](C)O | 16 |

Test system: Escherichia coli
Assay: Antibacterial activity against Escherichia coli NCIM 2065 after 18 hrs by tube dilution method
Type: functional
Details: NCIM 2065, 18 h

| Compound | MIC [µg/mL] |
| --- | --- |
| COC(=O)[C@@H](NC(=O)c1cc(I)c(-c2nc3cc(C)c(C)cc3[nH]2)c(I)c1)[C@@H](C)O | 12.5 (≈ 19.7 µM) |

Test system: Staphylococcus aureus
Assay: Antibacterial activity against Staphylococcus aureus NCIM 2079 after 18 hrs by disc diffusion method
Type: functional
Details: not given
Summary of the method: as §1

| Compound | inhibition zone (IZ) [mm] |
| --- | --- |
| COC(=O)[C@@H](NC(=O)c1cc(I)c(-c2nc3cc(C)c(C)cc3[nH]2)c(I)c1)[C@@H](C)O | 13 |

Test system: Pontoscolex corethrurus
Assay: Anthelmintic activity against Pontoscolex corethrurus ICARBC 408 assessed as mean death time
Type: functional
Details: not given
Summary of the method: (§6)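 Earthworms exposed to test suspensions at 2 mg mL−1, prepared by triturating compound with Tween 80 (0.5%) and distilled water, stirring 30 min, then diluting to 0.2% w/v. Mebendazole suspension was made the same way. Death was confirmed by moving worms into 50 °C warm water and looking for movement. Mean death time (min) taken from triplicate sets.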

| Compound | Time [min] |
| --- | --- |
| COC(=O)[C@@H](NC(=O)c1cc(I)c(-c2nc3cc(C)c(C)cc3[nH]2)c(I)c1)[C@@H](C)O | 78.32 |

Test system: Eudrilus
Assay: Anthelmintic activity against Eudrilus sp. assessed as mean death time
Type: functional
Details: not given
Summary of the method: as §6

| Compound | Time [min] |
| --- | --- |
| COC(=O)[C@@H](NC(=O)c1cc(I)c(-c2nc3cc(C)c(C)cc3[nH]2)c(I)c1)[C@@H](C)O | 69.45 |

Test system: Pseudomonas aeruginosa
Assay: Antibacterial activity against Pseudomonas aeruginosa NCIM 2034 after 18 hrs by tube dilution method
Type: functional
Details: NCIM 2034, 18 h
Summary of the method: as §5

| Compound | MIC [µg/mL] |
| --- | --- |
| COC(=O)[C@@H](NC(=O)c1cc(I)c(-c2nc3cc(C)c(C)cc3[nH]2)c(I)c1)[C@@H](C)O | 6 (≈ 9.48 µM) |

Test system: not listed separately
Assay: Anthelmintic activity against Megascoplex konkanensis ICARBC 211 assessed as mean death time
Type: functional
Details: not given
Summary of the method: as §3

| Compound | TIME [h] |
| --- | --- |
| COC(=O)[C@@H](NC(=O)c1cc(I)c(-c2nc3cc(C)c(C)cc3[nH]2)c(I)c1)[C@@H](C)O | 0.987 |

Test system: Microsporum audouinii
Assay: Antifungal activity against Microsporum audouinii MUCC 545 after 48 hrs by disc diffusion method
Type: functional
Details: not given
Summary of the method: as §4

| Compound | inhibition zone (IZ) [mm] |
| --- | --- |
| COC(=O)[C@@H](NC(=O)c1cc(I)c(-c2nc3cc(C)c(C)cc3[nH]2)c(I)c1)[C@@H](C)O | 8 |

Test system: Aspergillus niger
Assay: Antifungal activity against Aspergillus niger MUCC 177 after 48 hrs by disc diffusion method
Type: functional
Details: not given
Summary of the method: as §4

| Compound | inhibition zone (IZ) [mm] |
| --- | --- |
| COC(=O)[C@@H](NC(=O)c1cc(I)c(-c2nc3cc(C)c(C)cc3[nH]2)c(I)c1)[C@@H](C)O | 15 |

Test system: Bacillus subtilis
Assay: Antibacterial activity against Bacillus subtilis NCIM 2063 after 18 hrs by tube dilution method
Type: functional
Details: NCIM 2063, 18 h
Summary of the method: as §5

| Compound | MIC [µg/mL] |
| --- | --- |
| COC(=O)[C@@H](NC(=O)c1cc(I)c(-c2nc3cc(C)c(C)cc3[nH]2)c(I)c1)[C@@H](C)O | 6 (≈ 9.48 µM) |
